High-throughput results deposited in PubChem BioAssay by several laboratories.
Rows were chosen to be rich in hits. Some 1.2% of all compounds tested hit in one or more screens of this group.
SUMO HTRF inh: inhibitors of human SUMOylation (UBC9). P63279. HTRF SUMOylation assay, SAE1/SAE2 + UBC9, in vitro. inhibition, % at 35 µM. actives 0.36% (n = 290,000); in the data active means inhibition above about 50%, passing the limit was not always enough
Fh CTSL1 inh: cathepsin L1 inhibition, PFM18AAP counter-screen; actives 0.49% (n = 300,000); inhibition, % at 5.96 µM; recombinant F. hepatica cathepsin L1, Z-Leu-Arg-MCA fluorescence;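 active means inhibition above the mean of all tested compounds plus 3 SD, set per screening campaign, cut at about 17% in these data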
TDP2 inh: TDP2 (human) inhibition, absorbance primary screen. O95551. recombinant TDP2, T5PNP hydrolysis, p-nitrophenol absorbance 415 nm. inhibition, % at 12.8 µM. actives 0.34% (n = 370,000);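 active means inhibition above the mean of all tested compounds plus 3 SD, set per campaign, cut at about 25% in these data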
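Test system: Human TDP2 enzyme | Reagent: 5 mM T5PNP | Compound dosing: 12.8 µM single point, 1% DMSO | Incubation: Enzyme reaction with compound for 2 h at 37 °C | Technique: p-Nitrophenol epi absorbance | Read-out: % inhibition relative to enzyme-containing and enzyme-free wells | Benchmarks: High control without enzyme, low control DMSO plus TDP2 | Replicates: Singlicate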
NSD2 HMT inh: NSD2 (human) methyltransferase inhibition; actives 0.54% (n = 310,000); inhibition, % at 12.5 µM; NSD2 peptide methylation, AlphaScreen, 120 min; in the data active means inhibition above about 50%
Numbers stand for hits; n = inactive; x = no result given.

SMILES	SUMO HTRF inh	Fh CTSL1 inh	TDP2 inh	NSD2 HMT inh
O=C(NC1CCCC1)C(c1ccccn1)N(C(=O)c1csnn1)c1ccc(F)cc1 (configuration not stated)	n	n	n	n
CC(=O)c1cc2c(cc1NC(=O)c1ccco1)OCCO2	n	38	n	n
O=C1NC[C@@H](CCCCN2CCN(CCc3ccc(O)cc3)C(=O)C2=O)N(CCc2ccc(O)cc2)C1=O	x	x	n	x
CC(=O)O[C@H]1CC(C)(C)C(=C=C/C(C)=C/C=C/C(C)=C/C=C/C=C(C)/C=C/C=C(\C)C(=O)C[C@@]23O[C@]2(C)C[C@@H](O)CC3(C)C)[C@](C)(O)C1	n	34	x	x
CCN(CC)C(=O)CC(c1ccccc1)c1ccco1 (configuration not stated)	n	35.5	n	n
CC(=O)Nc1ccc(NC(=O)Cn2c(-c3ccc(F)cc3)cnc2SCC(=O)Nc2c(C)cccc2C)cc1	51	n	n	n
CCCN(CCC)C(=O)CC(c1ccc(F)cc1)c1ccco1 (configuration not stated)	n	57.3	n	n
CCn1c(COc2cccc(C)c2)nnc1SCC(=O)CC(=O)Nc1ccccc1OC	n	17	n	n
CC(=O)c1cccc(N(CC(=O)NC2CCCCC2)C(=O)Cn2nnc(-c3ccccc3)n2)c1	n	n	n	n
COc1ccccc1-n1c(=O)[nH]c2c(C(N)=O)nc(CC(C)C)nc21	n	21	n	x
O=C(Cn1ncc2c([nH]c3ccccc32)c1=O)N1CCN(c2ccccn2)CC1	n	n	n	n
COCC1CCN(Cc2c(C(=O)N3CCOCC3)nc3c(C)cccn23)C1 (configuration not stated)	x	x	n	n
CCOc1ccccc1CN1CCNC(=O)C1CC(=O)NCCCn1cccn1 (configuration not stated)	n	n	n	n
Cc1ccc(S(=O)(=O)Nc2cccc(C(=O)NCCCN3CCCC3=O)c2)cc1F	x	n	n	n
COc1ccc2cc(/C=N/NC(=O)CN3CCOCC3)c(Cl)nc2c1	x	x	x	n
COc1c2c(c(C)c3c1C(=O)OC3)O[C@@]1(C)CC[C@@]3(O)C(C)(C)OC(=O)CC[C@]3(C)[C@H]1C2	n	25	n	x
Oc1c(N=Nc2nn[nH]n2)ccc2ccccc12	x	x	26.3	x
CN(C)c1ccc(N=Cc2nc(-c3ccccc3)oc2O)cc1	n	n	n	n
Cc1ccc2c(c1)C1C=CCC1C(C(=O)O)N2 (configuration not stated)	60	n	x	x
COc1cccc(CNC(=O)[C@H]2CCCN2C(=O)[C@H]2CCCN2C(=O)c2cccc(OC)c2)c1	x	x	n	x
O=C(COc1ccc2c(-c3ccccc3)cc(=O)oc2c1)Nc1ccc(CCO)cc1	n	n	n	n
COc1cc2c(cc1OC)C(=O)C(c1ccc3c(c1)OCO3)CC2 (configuration not stated)	x	x	n	n
CCc1ccc(N2C(=O)C(Cl)=C(N3CCOCC3)C2=O)cc1	n	32	n	n
O=C(CC12CC3CC(CC(C3)C1)C2)NCc1ccncc1	n	17.3	n	n
Cc1csc(SC(C)C(=O)NCC2CCCO2)n1 (configuration not stated)	x	n	n	n
SMILES	SUMO HTRF inh	Fh CTSL1 inh	TDP2 inh	NSD2 HMT inh
OCCOCCN1CCN(C2=Nc3ccccc3Sc3ccccc32)CC1	n	n	n	x
O=C1C(Cl)=C(N2CCOCC2)C(=O)N1c1cccc(Cl)c1	n	57	n	n
O=C1C(Cl)=C(NCCc2ccccc2)C(=O)N1CCc1ccccc1	n	n	n	n
Cc1ccc(C2=N/C(=C\N3CCCCC3)C(=O)O2)cc1	n	n	n	n
Cc1ccc(N2C(=O)C(Cl)=C(NCCO)C2=O)c(C)c1	n	n	n	n
CCOC(=O)c1sc2nc3c(SCCC(=O)O)cc(C(=O)c4cc(OC)ccc4O)cn3c(=O)c2c1C	74	x	n	n
O=C(NCc1cccnc1)C1CCCN(S(=O)(=O)c2cc(Cl)ccc2Cl)C1 (configuration not stated)	x	x	x	n
Cc1ccc(N2CC(=O)Nc3c(sc4nc(C)cc(C)c34)C2=O)cc1	n	28.5	n	n
COc1ccc(S(=O)(=O)NCC(=O)NCCc2ccc(OC)c(OC)c2)cc1	x	n	n	n
O=C(NCCN1CCCC1)c1ccc2c(c1)N(Cc1cccc(Cl)c1)C(=O)c1ccccc1S2(=O)=O	n	n	n	n
CSCCC(C(=O)Nc1c(C)cccc1C)N1CCC(Cc2ccccc2)CC1 (configuration not stated)	x	x	n	x
CN(C)S(=O)(=O)c1ccc(C(=O)Nc2ccccc2C(=O)NCCCN2CCOCC2)cc1	x	x	n	n
COc1ccccc1NC(=O)CC(c1ccc(F)cc1)c1ccco1 (configuration not stated)	n	21.4	n	n
CCOC(=O)c1nn(-c2ccc3c(c2)CCN3C(C)=O)cc1O	52	n	n	x
O=C(c1ccccc1)c1ccc(N2CCN(C(=O)c3ccc(F)cc3F)CC2)c(F)c1	x	x	n	n
COc1ccc(CN(C)C(=O)CSc2nnc(C3CC3)n2C2CC2)cc1	x	x	n	n
COC(=O)[C@H](CC(C)C)N1Cc2cc(OC)cc(OC)c2-c2ccccc2S1(=O)=O	x	x	n	x
Cc1cc(Cl)ccc1OCCCC(=O)N1CCCCC1	n	n	n	n
CNc1oc(C)nc1S(=O)(=O)c1ccccc1	n	n	n	n
CCCCCCCCCCC[C@@H](C[C@@H]1OC(=O)[C@H]1CCCCCC)OC(=O)[C@H](CC(C)C)NC=O	n	21	n	x
Nc1c(C(=O)c2ccccc2)sc(Nc2ccccc2)c1S(=O)(=O)c1ccccc1	n	19	n	n
Cc1ccsc1C(=O)Nc1cccc(-n2cnnn2)c1	n	19	n	n
Cc1nc(S(=O)(=O)c2ccc(Cl)cc2)c(NCc2ccccc2)o1	n	28	n	x
CCCCN1CC(COc2ccc(OC)cc2)OCCS1(=O)=O (configuration not stated)	x	x	n	x
CC(=O)OC1c2ccccc2C(=O)N1Cc1ccccc1 (configuration not stated)	n	20	n	x
SMILES	SUMO HTRF inh	Fh CTSL1 inh	TDP2 inh	NSD2 HMT inh
CC(NC(=O)c1cc(COc2ccc(-n3cncn3)cc2)on1)c1ccc(F)cc1 (configuration not stated)	x	x	n	n
Cc1nc(N2CCCC2)c2nnn(Cc3ccccc3Cl)c2n1	n	17.5	n	n
O=C(O)CSc1nc2ccc(Br)cc2[nH]1	x	x	n	n
CCOC1=C2[C@@H](CN(S(=O)(=O)c3ccc(C)cc3)[C@H]2c2ccc(Cl)cc2)[C@H]2C(=O)N(c3ccccc3)C(=O)[C@H]2C1	x	x	n	x
CN1CCN(C2=C(Cl)C(=O)N(c3ccc(Cl)cc3)C2=O)CC1	n	20.1	x	x
CC(NS(=O)(=O)c1ccccc1)C(c1cccs1)N1CCOCC1 (configuration not stated)	n	79.4	n	x
Cc1cccc(-n2c(C)c(C)c3c(N)ncnc32)c1	n	n	n	n
CCN(CC)C(=O)COc1ccc2oc(-c3ccco3)cc(=O)c2c1	53	n	n	n
CCOC(=O)COn1c(=O)c(-c2ccc(C)cc2)[n+]([O-])c2ccccc21	n	20	n	n
